Laboratory results: ChEMBL document CHEMBL4680065, “Pharmacophore-based screening of diamidine small molecule inhibitors for protein arginine methyltransferases” (RSC Med Chem, 2021)

Experiments:
[1] = molecular target: Protein arginine N-methyltransferase 1 (Homo sapiens, UniProt Q99873); test: Inhibition of recombinant human His-tagged PRMT1 expressed in Escherichia coli BL21 (DE3) using biotin-labeled histone H4-20 as substrate incubated for 8 mins in presence of [3H]-SAM cofactor by scintillation proximity assay
Protein arginine N-methyltransferase 1, sequence (Q99873 whole entry): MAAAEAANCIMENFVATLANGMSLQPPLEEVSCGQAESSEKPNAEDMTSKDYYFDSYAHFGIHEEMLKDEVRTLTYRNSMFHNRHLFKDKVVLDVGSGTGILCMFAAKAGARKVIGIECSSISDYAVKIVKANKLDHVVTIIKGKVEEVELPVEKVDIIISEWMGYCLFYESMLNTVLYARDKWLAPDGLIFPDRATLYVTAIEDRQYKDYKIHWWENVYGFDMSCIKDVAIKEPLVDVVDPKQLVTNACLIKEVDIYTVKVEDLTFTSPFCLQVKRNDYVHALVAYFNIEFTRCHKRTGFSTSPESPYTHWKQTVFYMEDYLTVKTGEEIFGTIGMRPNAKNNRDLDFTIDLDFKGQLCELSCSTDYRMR

[2] = molecular target: T1, Protein arginine N-methyltransferase 7 (Homo sapiens) (UniProt Q9NVM4); test: Inhibition of recombinant GST-tagged PRMT7 (unknown origin) expressed in Escherichia coli assessed as residual activity at 10 uM using biotin-labeled SMD1 as substrate incubated for 120 mins in presence of [3H]-SAM cofactor by scintillation proximity assay relative to control
T1 sequence (whole entry): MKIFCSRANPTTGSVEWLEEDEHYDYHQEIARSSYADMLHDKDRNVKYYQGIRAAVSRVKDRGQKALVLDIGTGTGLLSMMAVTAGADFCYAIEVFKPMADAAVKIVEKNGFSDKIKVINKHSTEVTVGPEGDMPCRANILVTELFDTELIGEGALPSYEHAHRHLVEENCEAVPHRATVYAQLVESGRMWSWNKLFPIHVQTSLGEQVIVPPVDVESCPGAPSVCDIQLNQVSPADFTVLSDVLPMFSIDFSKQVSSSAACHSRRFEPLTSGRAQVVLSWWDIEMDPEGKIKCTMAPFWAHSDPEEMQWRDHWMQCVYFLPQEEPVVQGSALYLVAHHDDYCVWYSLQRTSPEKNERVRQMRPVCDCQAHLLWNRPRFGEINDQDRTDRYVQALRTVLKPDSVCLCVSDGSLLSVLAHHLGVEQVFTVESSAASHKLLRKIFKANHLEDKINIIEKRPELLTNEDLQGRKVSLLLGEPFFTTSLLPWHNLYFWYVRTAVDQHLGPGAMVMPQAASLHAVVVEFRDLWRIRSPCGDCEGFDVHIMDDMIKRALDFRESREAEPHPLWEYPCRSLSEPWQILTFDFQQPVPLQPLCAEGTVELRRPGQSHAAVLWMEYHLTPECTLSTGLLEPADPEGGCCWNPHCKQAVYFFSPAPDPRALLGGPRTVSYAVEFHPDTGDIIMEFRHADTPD
How it was run: (§1)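 Single-point profiling used 10 μM inhibitor added to the enzyme, [3H]-SAM and substrate mixture. Methylated substrate was quantified by scintillation proximity assay. Reactions were held at initial rate, with yield under 10% and substrate near Km. Enzyme, [3H]-SAM and substrate final levels are given in the supplement.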

[3] = molecular target: Protein arginine N-methyltransferase 8 (Homo sapiens, UniProt Q9NR22); test: Inhibition of recombinant His-tagged human PRMT8 expressed in Escherichia coli BL21 (DE3) using biotin-labeled histone H4-20 peptide as substrate incubated for 8 mins in presence of [3H]-SAM cofactor by scintillation proximity assay
Protein arginine N-methyltransferase 8, sequence (Q9NR22 whole entry): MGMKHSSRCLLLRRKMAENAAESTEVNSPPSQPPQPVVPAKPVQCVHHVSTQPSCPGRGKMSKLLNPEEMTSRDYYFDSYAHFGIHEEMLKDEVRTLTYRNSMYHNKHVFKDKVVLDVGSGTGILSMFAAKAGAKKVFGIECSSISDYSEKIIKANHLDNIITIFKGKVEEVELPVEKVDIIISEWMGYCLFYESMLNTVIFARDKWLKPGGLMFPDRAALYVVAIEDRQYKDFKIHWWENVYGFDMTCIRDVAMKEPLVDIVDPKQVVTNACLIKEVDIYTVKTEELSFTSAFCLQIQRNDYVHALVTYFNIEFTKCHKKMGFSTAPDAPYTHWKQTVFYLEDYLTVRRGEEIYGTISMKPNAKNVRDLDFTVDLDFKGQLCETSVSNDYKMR
How it was run: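 The inhibitor was serially diluted and added to the enzyme, [3H]-SAM and substrate mixture, and methylated substrate was quantified by scintillation proximity assay. Reactions were held at initial rate, with yield under 10% and substrate near Km. PRMT3, PRMT8 and G9a were His-tagged human proteins, and PRMT7 was GST-tagged, all expressed in E. coli and affinity-purified.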

[4] = molecular target: T2, Histone-arginine methyltransferase CARM1 (Homo sapiens) (UniProt Q86X55); test: Inhibition of recombinant GST-tagged CARM1 (unknown origin) expressed in Escherichia coli assessed as residual activity at 10 uM using histone H3.3 peptide as substrate incubated for 120 mins in presence of [3H]-SAM cofactor by radioactive filter plate assay relative to control
T2 sequence (whole entry): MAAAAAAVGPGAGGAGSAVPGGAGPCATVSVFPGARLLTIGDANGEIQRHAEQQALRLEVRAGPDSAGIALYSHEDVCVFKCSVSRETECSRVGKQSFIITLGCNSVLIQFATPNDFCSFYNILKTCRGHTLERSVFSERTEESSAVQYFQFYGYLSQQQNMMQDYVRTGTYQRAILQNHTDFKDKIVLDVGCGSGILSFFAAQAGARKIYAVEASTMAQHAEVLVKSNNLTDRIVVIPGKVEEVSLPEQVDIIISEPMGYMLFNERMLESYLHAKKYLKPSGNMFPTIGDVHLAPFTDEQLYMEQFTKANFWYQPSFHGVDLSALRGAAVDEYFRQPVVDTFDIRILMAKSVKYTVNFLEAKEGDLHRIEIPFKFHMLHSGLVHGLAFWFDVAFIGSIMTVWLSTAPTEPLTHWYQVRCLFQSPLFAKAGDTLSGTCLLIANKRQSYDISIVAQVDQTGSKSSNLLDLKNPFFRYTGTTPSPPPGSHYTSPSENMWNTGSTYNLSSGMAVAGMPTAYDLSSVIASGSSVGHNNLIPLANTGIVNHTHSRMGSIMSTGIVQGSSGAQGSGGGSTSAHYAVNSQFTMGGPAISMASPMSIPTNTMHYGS

[5] = molecular target: PRMT5/MEP50 complex (Homo sapiens) (UniProt O14744+Q9BQA1); test: Inhibition of PRMT5/MEP50 (unknown origin) assessed as residual activity at 10 uM using biotin-labeled histone H4-20 peptide as substrate incubated for 8 mins in presence of [3H]-SAM cofactor by scintillation proximity assay relative to control; type: protein-complex assay; how it was run: as §1

N=C(N)c1ccc(Nc2ccc(-c3cc4ccc(C(=N)N)cc4[nH]3)cc2)cc1
IC50 [1]: 2.6 µM | Activity [2]: 32.1% | IC50 [3]: 8.2 µM | Activity [4]: 50.7% | Activity [5]: 35.1%
